Calls of active or inactive are those of the source. The calls are words filed in the database; no cut-off is given here. Peptide text beside a SMILES is read from it. * marks the point of attachment. Cbz = O=C(OCc1ccccc1)*
Key:
Influenza A virus [1] = assay: Antiviral activity against Influenza A virus A/WSN/33(H1N1) infected in MDCK cells at 100 uM preincubated with virus for 15 mins followed by cells addition measured at 36 hrs post infection; format: functional, A/WSN/1933(H1N1)
In short: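 MDCK canine kidney cells grown in DMEM and infected with influenza A/WSN/33 (H1N1). Compounds screened at 100 μM. Oseltamivir phosphate served as the positive control.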

Influenza A virus [2] = assay: Antiviral activity against Influenza A virus A/WSN/33(H1N1) infected in dog MDCK cells preincubated with virus for 15 mins followed by cells addition measured at 36 hrs post infection; format: functional, organism-based; conditions: A/WSN/1933(H1N1)
[3] = molecular target: T1, Nuclear factor erythroid 2-related factor 2 (Homo sapiens) (UniProt Q16236); assay: Activation of NRF2 transcription in human HepG2C8 cells at 10 uM after 6 hrs by luciferase reporter gene assay relative to control; format: cell-based
T1 sequence (whole entry): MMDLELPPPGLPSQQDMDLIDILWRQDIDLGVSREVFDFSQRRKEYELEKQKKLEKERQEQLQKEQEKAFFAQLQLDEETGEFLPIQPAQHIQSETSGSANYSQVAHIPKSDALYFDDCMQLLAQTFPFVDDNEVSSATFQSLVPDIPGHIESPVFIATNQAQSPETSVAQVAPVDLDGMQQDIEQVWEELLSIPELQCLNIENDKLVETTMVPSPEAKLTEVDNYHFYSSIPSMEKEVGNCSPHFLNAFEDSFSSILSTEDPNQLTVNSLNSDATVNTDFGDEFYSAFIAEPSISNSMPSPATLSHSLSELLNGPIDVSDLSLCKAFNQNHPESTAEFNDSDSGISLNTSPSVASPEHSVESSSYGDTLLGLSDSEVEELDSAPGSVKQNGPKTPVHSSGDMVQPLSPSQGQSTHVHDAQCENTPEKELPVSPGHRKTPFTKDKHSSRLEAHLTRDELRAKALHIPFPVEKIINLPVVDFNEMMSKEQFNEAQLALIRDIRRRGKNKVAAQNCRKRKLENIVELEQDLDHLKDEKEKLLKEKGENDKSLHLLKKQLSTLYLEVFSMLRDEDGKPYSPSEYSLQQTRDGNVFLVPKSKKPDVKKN
In short: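 Luciferase reporter in HepG2C8 cells, which are HepG2 stably transfected with an Nrf2 luciferase reporter and grown in MEM. Screened at 10 μM, with dose-response over 2.5−40 μM. Activity expressed as fold of control. tBHQ positive control.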

[4] = molecular target: T2, Tyrosine-protein phosphatase non-receptor type 1 (Homo sapiens) (UniProt P18031); assay: Inhibition of recombinant human PTP1B assessed as hydrolysis of p-nitrophenyl phosphate at 25 uM after 30 mins relative to control
T2 sequence (whole entry): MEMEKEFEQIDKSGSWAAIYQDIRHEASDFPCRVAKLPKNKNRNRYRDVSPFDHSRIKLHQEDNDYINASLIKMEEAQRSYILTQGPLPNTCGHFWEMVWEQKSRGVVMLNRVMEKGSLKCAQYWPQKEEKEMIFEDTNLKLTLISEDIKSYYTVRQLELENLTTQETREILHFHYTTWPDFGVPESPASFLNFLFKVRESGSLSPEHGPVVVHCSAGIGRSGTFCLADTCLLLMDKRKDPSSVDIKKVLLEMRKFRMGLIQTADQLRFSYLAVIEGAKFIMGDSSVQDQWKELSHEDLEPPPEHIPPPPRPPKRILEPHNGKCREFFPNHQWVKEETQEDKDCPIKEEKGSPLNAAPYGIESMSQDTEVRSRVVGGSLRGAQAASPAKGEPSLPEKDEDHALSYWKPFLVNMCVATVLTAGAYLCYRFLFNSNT

SW480 [5] = assay: Inhibition of NFkappaB transcription in human SW480 cells at 10 uM by luciferase reporter gene assay; format: cell-based
In short: (§1)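 SW480 cells (RPMI1640) stably transfected with an NF-κB luciferase reporter. […] MG132 positive control.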

[6] = (§2) Inhibition of NFkappaB transcription in human SW480 cells at by luciferase reporter gene assay; format: cell-based; in short: as §1
SW480 [7] = assay: as §2; format: cell-based; in short: as §1
HepG2 = assay: Cytotoxicity against human HepG2 cells assessed as reduction in cell viability after 24 hrs by MTS assay; format: functional, cell-based; conditions: HepG2, 24 h
In short: (§3)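 Cells seeded at 5 × 10^3/well and cultured overnight, then exposed to compounds for 24 h. Viability read by MTS. Media: SW480 in RPMI1640, A549 in DMEM, MCF7 in MEM. […] Irinotecan positive control.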

SW480 [8] = assay: Cytotoxicity against human SW480 cells assessed as reduction in cell viability after 24 hrs by MTS assay; format: functional, cell-based; conditions: SW480, 24 h; in short: as §3
A549 = assay: Cytotoxicity against human A549 cells assessed as reduction in cell viability after 24 hrs by MTS assay; format: functional, cell-based; conditions: A549, 24 h; in short: as §3
MCF7 = assay: Cytotoxicity against human MCF7 cells assessed as reduction in cell viability after 24 hrs by MTS assay; format: functional, cell-based; conditions: MCF7, 24 h; in short: as §3
[9] = molecular target: T3, Tyrosinase (Homo sapiens) (UniProt P14679); assay: Inhibition of tyrosinase (unknown origin) using L-tyrosine as substrate assessed as oxidation of L-tyrosine at 20 uM after 15 mins
T3 sequence (whole entry): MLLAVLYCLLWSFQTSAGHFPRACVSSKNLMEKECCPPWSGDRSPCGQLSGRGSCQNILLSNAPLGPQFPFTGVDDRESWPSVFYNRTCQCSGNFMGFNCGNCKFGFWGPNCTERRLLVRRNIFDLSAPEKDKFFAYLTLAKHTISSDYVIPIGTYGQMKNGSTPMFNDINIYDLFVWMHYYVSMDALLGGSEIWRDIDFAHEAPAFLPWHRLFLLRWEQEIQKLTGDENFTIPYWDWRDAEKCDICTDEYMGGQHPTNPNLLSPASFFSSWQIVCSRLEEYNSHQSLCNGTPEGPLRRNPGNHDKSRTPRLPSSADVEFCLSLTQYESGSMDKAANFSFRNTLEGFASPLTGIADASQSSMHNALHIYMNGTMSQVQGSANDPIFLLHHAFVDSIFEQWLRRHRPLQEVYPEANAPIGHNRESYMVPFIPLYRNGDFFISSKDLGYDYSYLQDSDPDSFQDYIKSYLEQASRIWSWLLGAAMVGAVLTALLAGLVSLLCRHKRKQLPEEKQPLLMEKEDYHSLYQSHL
In short: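 Tyrosinase at 333 U/mL (stock) in 45 mM sodium phosphate, pH 6.6, with 2 mM L-tyrosine (stock). Incubated 37 °C for 15 min; oxidation read at 492 nm. Screened at 20 μM; dose-response for IC50. Glyasperin C positive control.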

SMILES: C[C@H]1O[C@H](O[C@H]2CC(C)(C)C[C@@H]3C4=CC(=O)[C@H]5[C@]6(C)CC[C@@H](O[C@@H]7O[C@H](C(=O)O)[C@@H](O)[C@H](O)[C@H]7O[C@@H]7O[C@H](C(=O)O)[C@@H](O)[C@H](O)[C@H]7O)C(C)(C)[C@H]6CC[C@]5(C)[C@@]4(C)CC[C@]23C)[C@@H](O)[C@@H](O)[C@@H]1O
- Activity (Influenza A virus [1]): 47%
- IC50 (Influenza A virus [2]): 39.6 µM
- fold change (FC) [3]: 1.53

SMILES: CC(C)=CCc1c(O)c(CC=C(C)C)c2occ(-c3ccc(O)cc3)c(=O)c2c1O
- Activity (Influenza A virus [1]): >30%
- inhibition [4]: > 95%

SMILES: COc1cc2c(c3oc(=O)c4c5ccc(O)cc5oc4c13)C(C)(C)C(C)O2 (configuration not stated)
- fold change (FC) [3]: 0.88

SMILES: CC(C)C[C@@H](C=O)NC(=O)[C@H](CC(C)C)NC(=O)[C@H](CC(C)C)NC(=O)OCc1ccccc1 [MG-132] (Cbz-Leu-Leu-Leu-aldehyde)
- inhibition (SW480 [5]): 23%
- IC50 [6]: 29.5 µM
- inhibition (SW480 [7]): Dose-dependent effect

SMILES: C[C@@H]1O[C@@H](c2c(O)c([C@@H]3O[C@H](COC(=O)CC(C)(O)CC(=O)O)[C@@H](O)[C@H](O)[C@H]3O)c3oc(-c4ccc(O)cc4)cc(=O)c3c2O)[C@H](O)[C@H](O)[C@H]1O (some centres not stated)
- fold change (FC) [3]: 1.5

SMILES: CC(C)=CCc1cc2c(=O)cc(-c3ccc(O)cc3)oc2cc1O
- inhibition [4]: Active

SMILES: CC(C)=CCc1c(O)cc2occ(-c3ccc(O)c(O)c3)c(=O)c2c1O
- IC50 (HepG2): 6 µM
- IC50 (SW480 [8]): 12 µM
- IC50 (A549): 20.3 µM
- IC50 (MCF7): 7 µM

SMILES: C=CC(C)(C)c1c(O)cc(OC)c2cc(-c3ccc(O)cc3O)c(=O)oc12
- fold change (FC) [3]: 0.88

SMILES: COc1cc2c(c3oc(-c4ccc(O)cc4O)cc13)C(C)(C)C(C)O2 (configuration not stated)
- inhibition [4]: > 90%

SMILES: COc1c2c(cc3oc(=O)c4c5ccc(O)cc5oc4c13)OC(C)(C)CC2
- fold change (FC) [3]: 3.32

SMILES: CC1(C)[C@@H](O)CC[C@]2(C)[C@H]3C(=O)C=C4[C@H]5C[C@@](C)(C(=O)O)CC[C@]5(C)CC[C@@]4(C)[C@]3(C)CC[C@@H]12
- Activity (Influenza A virus [1]): 58%
- inhibition [4]: 81%

SMILES: COc1cc2c(c(OC)c1CC=C(C)C)C1c3ccc(O)cc3OC1(O)CO2 (configuration not stated)
- inhibition (SW480 [5]): > 30%
- IC50 [6]: 24.6 µM
- inhibition (SW480 [7]): Dose-dependent effect

SMILES: CC(C)=CCc1c(O)cc2oc(-c3ccc(O)cc3)c(O)c(=O)c2c1O
- inhibition [4]: 51%

SMILES: COc1c(CC=C(C)C)c(O)cc2oc(=O)c3c4ccc(O)cc4oc3c12
- fold change (FC) [3]: 0.88

SMILES: O=C(/C=C/c1ccc(O)cc1)c1ccc(O)cc1O
- fold change (FC) [3]: 5.88
- inhibition [9]: Active

SMILES: CCc1c2c(nc3ccc(OC(=O)N4CCC(N5CCCCC5)CC4)cc13)-c1cc3c(c(=O)n1C2)COC(=O)[C@]3(O)CC [IRINOTECAN]
- IC50 (HepG2): 0.9 µM
- IC50 (SW480 [8]): 1.4 µM
- IC50 (A549): 0.8 µM
- IC50 (MCF7): 0.5 µM

SMILES: CC1(C)C=Cc2c(ccc3c2OC[C@@H](c2ccc(O)cc2O)C3)O1 [GLABRIDIN]
- inhibition (SW480 [5]): > 30%
- IC50 [6]: 21.4 µM
- inhibition (SW480 [7]): Dose-dependent effect

SMILES: COc1cc2c(c3oc(=O)c(-c4ccc(O)cc4O)cc13)C(C)(C)C(CO)O2 (configuration not stated)
- fold change (FC) [3]: 0.88

SMILES: COc1c(-c2ccc(O)cc2)oc2cc(O)c(CC=C(C)C)c(O)c2c1=O
- IC50 (HepG2): 10.8 µM
- IC50 (SW480 [8]): 16.1 µM
- IC50 (A549): 23.1 µM
- IC50 (MCF7): 7.3 µM
- inhibition [4]: 52%

SMILES: COc1c(CC=C(C)C)c(O)cc2oc(=O)c(-c3ccc(O)cc3O)cc12
- fold change (FC) [3]: 1.72

SMILES: O=C1C[C@@H](c2ccc(O)cc2)Oc2cc(O)ccc21
- inhibition [4]: inactive

SMILES: COc1cc(/C=C/C(=O)c2ccc(O)cc2O)ccc1O
- inhibition [9]: Active

SMILES: COc1cc2c(c(OC)c1CC=C(C)C)C=C(c1ccc(O)cc1O)CO2
- inhibition [9]: inactive

SMILES: CC(C)=CCc1cc(-c2oc3cc(O)cc(O)c3c(=O)c2O)cc(O)c1O
- inhibition [4]: Active

SMILES: COc1c2c(cc3oc(=O)c(-c4ccc(O)cc4O)cc13)OC(C)(C)CC2
- fold change (FC) [3]: 3.49

SMILES: C[C@]1(C(=O)O)CC[C@@]2(C)CC[C@@]3(C)C(=CC(=O)[C@H]4[C@]5(C)CC[C@@H](O[C@H]6O[C@@H](C(=O)O)[C@H](O)[C@@H](O)[C@@H]6O[C@H]6O[C@@H](C(=O)O)[C@H](O)[C@@H](O)[C@@H]6O)[C@@](C)(CO)[C@H]5CC[C@@]43C)[C@@H]2C1
- Activity (Influenza A virus [1]): 47%
- IC50 (Influenza A virus [2]): 39.6 µM

SMILES: CC1(C)[C@@H](O[C@@H]2O[C@H](C(=O)O)[C@@H](O)[C@H](O)[C@H]2O[C@@H]2O[C@H](C(=O)O)[C@@H](O)[C@H](O)[C@H]2O)CC[C@]2(C)[C@H]3C(=O)C=C4[C@H]5C[C@@](C)(CO)C[C@@H](O)[C@]5(C)CC[C@@]4(C)[C@]3(C)CC[C@@H]12
- Activity (Influenza A virus [1]): 47%
- IC50 (Influenza A virus [2]): 39.6 µM

SMILES: COc1cc2c(c3oc(=O)c(-c4ccc(O)cc4O)cc13)C(C)(C)C(C)O2 (configuration not stated)
- fold change (FC) [3]: 0.88

SMILES: CC(C)=CCc1c(O)ccc(-c2coc3c(CC=C(C)C)c(O)cc(O)c3c2=O)c1O
- Activity (Influenza A virus [1]): >30%
- inhibition [4]: > 95%

SMILES: CC1(C)[C@H]2CC[C@@]3(C)[C@@H](C(=O)C=C4[C@@H]5C[C@]6(C)C[C@@H](COC6=O)[C@@]5(C)CC[C@@]43C)[C@]2(C)CC[C@H]1O[C@@H]1O[C@H](C(=O)O)[C@@H](O)[C@H](O)[C@H]1O[C@@H]1O[C@H](C(=O)O)[C@@H](O)[C@H](O)[C@H]1O
- Activity (Influenza A virus [1]): 47%
- IC50 (Influenza A virus [2]): 39.6 µM

SMILES: COc1cc2oc(=O)c(-c3ccc(O)cc3O)cc2c(OC)c1CC=C(C)C
- fold change (FC) [3]: 0.88

SMILES: CC(C)=CCc1cc(-c2oc3cc(O)cc(O)c3c(=O)c2O)ccc1O
- inhibition [4]: 98%

Reference: ChEMBL document CHEMBL3808312, “Bioactive Constituents of Glycyrrhiza uralensis (Licorice): Discovery of the Effective Components of a Traditional Herbal Medicine” (J Nat Prod, 2016)
